# Source: ChEMBL document CHEMBL4251624, “Synthesis of podophyllotoxin linked β-carboline congeners as potential anticancer agents and DNA topoisomerase II inhibitors” (Eur J Med Chem, 2018)
# Calls of active or inactive are those of the source. The rule behind the calls is not given here.
# How the values were obtained:
# [1] = tested on: HEK293; assay: Cytotoxicity against HEK293 cells after 48 hrs by MTT assay; type: cell-based; settings: Homo sapiens, HEK293, 48 h
# Outline: (§1)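 MTT assay. Cells seeded at 1×10^4 per well in DMEM or MEM with 10% FBS and grown 24 h at 37 °C under CO2. Compounds added for 48 h, then MTT (5 mg/mL stock) for 4 h. Formazan dissolved in DMSO and read at 570 nm. IC50 is the average of three independent experiments.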
# [2] = tested on: DU-145; assay: Cytotoxicity against human DU145 cells after 48 hrs by MTT assay; type: functional, cell-based; settings: DU-145, 48 h; outline: as §1
# [3] = tested on: HeLa; assay: Cytotoxicity against human HeLa cells after 48 hrs by MTT assay; type: functional, cell-based; outline: as §1
# [4] = tested on: A549; assay: Cytotoxicity against human A549 cells after 48 hrs by MTT assay; type: functional, cell-based; settings: A549, 48 h; outline: as §1
# [5] = tested on: HT-29; assay: Cytotoxicity against human HT-29 cells after 48 hrs by MTT assay; type: functional, cell-based; settings: HT-29, 48 h; outline: as §1
# [6] = tested on: MDA-MB-231; assay: Cytotoxicity against human MDA-MB-231 cells after 48 hrs by MTT assay; type: functional, cell-based; settings: MDA-MB-231, 48 h; outline: as §1
# [7] = tested on: Calf thymus DNA; assay: Binding affinity to calf thymus DNA by UV-Visible spectroscopic method; type: nucleic-acid assay; settings: Bos taurus
# Outline: (§2)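 UV-visible absorption titration at 25 °C in […] cuvettes. Compound held at 25.0 μM (1 ml, 1 cm path), titrated with 5 μl additions of 25.0 μM CT-DNA in 100 mM Tris-HCl pH 7.0 until absorbance saturated. Spectra recorded 200–400 nm, using freshly prepared stocks.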
# [8] = species on record: Homo sapiens; assay: Inhibition of topoisomerase-2 (unknown origin) assessed as reduction in ATP-dependent decatenation of kinetoplast DNA at 10 uM after 30 mins by ethidium bromide staining based UV trans-illumination assay
# Outline: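 kDNA decatenation, 20 μl reactions: 120 mM KCl, 50 mM Tris-HCl pH 8, 10 mM MgCl2, 0.5 mM DTT, 0.5 mM ATP, BSA, 200–300 ng kDNA, topo II 5 units. Incubated 37 °C for 30 min, stopped with SDS/proteinase K for 10 min at 37 °C. Products run on 1% agarose at 100 V and visualized by ethidium bromide under UV.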
# [9] = tested on: Calf thymus DNA; assay: Binding affinity to calf thymus DNA assessed as hypochromic effect at 10 uM by fluorescence spectroscopic method; type: nucleic-acid assay; settings: Bos taurus
# Outline: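 Fluorescence titration at 25 °C in an acid-washed 1 cm quartz cuvette. Compound held constant at 10 μM and titrated with CT-DNA in equal steps (multiples of 0.5 μM), with a spectrum after each addition. Excitation 230 nm, emission recorded up to 600 nm.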
# [10] = tested on: DU-145; assay: Cell cycle arrest in human DU145 cells assessed as accumulation at sub-G1 phase at 1 uM after 48 hrs by propidium iodide staining based flow cytometry (reference value: 1.49%); type: functional
# [11] = tested on: DU-145; assay: Induction of DNA damage in human DU145 cells at 10 uM after 24 hrs using propidium iodide stain by electrophoresis based fluorescence microscopic method; type: functional, cell-based
# Outline: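 DU-145 cells treated at 10 μM for 24 h; about 25,000 cells embedded in agarose on slides. Electrophoresis 20 min at 40 V in 0.5% TBE pH 8. Propidium iodide stain 30 min; fluorescence imaging at 20x.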
# [12] = tested on: DU-145; assay: Cell cycle arrest in human DU145 cells assessed as accumulation at G0/G1 phase at 1 uM after 48 hrs by propidium iodide staining based flow cytometry (reference value: 51.28%); type: functional
# [13] = tested on: Calf thymus DNA; assay: Binding affinity to calf thymus DNA assessed as hyperchromic effect […] by UV-Visible spectroscopic method; type: nucleic-acid assay; settings: Bos taurus; outline: as §2
# [14] = tested on: Calf thymus DNA; assay: Binding affinity to calf thymus DNA assessed as hypochromicity of positive CD band at 10 to 20 uM by CD spectroscopic method relative to control; type: nucleic-acid assay; settings: Bos taurus
# Outline: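 CD spectra of 10 μM CT-DNA in 100 mM Tris-HCl pH 7.0, alone and with 10.0 or 20 μM compound (1:1 and 1:2 DNA:complex). Recorded 200–350 nm in a 1 mm path cuvette and averaged over 3 scans.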
# [15] = tested on: DU-145; assay: Cell cycle arrest in human DU145 cells assessed as accumulation at S-phase at 1 uM after 48 hrs by propidium iodide staining based flow cytometry (reference value: 24.99%); type: functional
# [16] = tested on: DU-145; assay: Cell cycle arrest in human DU145 cells assessed as accumulation at G2/Mphase at 1 uM after 48 hrs by propidium iodide staining based flow cytometry (reference value: 21.71%); type: functional
smiles,measurement,setting,value
COc1cc([C@@H]2c3cc4c(cc3[C@@H](NC(=O)c3cc5c([nH]c6ccccc65)c(-c5cccnc5)n3)[C@H]3COC(=O)[C@H]23)OCO4)cc(OC)c1OC,IC50,[1],84.3 µM
same,IC50,[2],1.98 µM
same,IC50,[3],4.72 µM
same,IC50,[4],2.55 µM
same,IC50,[5],6.36 µM
same,IC50,[6],3.05 µM
COc1cc([C@@H]2c3cc4c(cc3[C@H](O)[C@H]3COC(=O)[C@H]23)OCO4)cc(OC)c1OC [PODOFILOX],IC50,[2],3.11 µM
same,IC50,[3],3.04 µM
same,IC50,[5],2.99 µM
same,IC50,[6],9.76 µM
COc1cccc2c1C(=O)c1c(O)c3c(c(O)c1C2=O)C[C@@](O)(C(=O)CO)C[C@@H]3O[C@H]1C[C@H](N)[C@H](O)[C@H](C)O1 [DOXORUBICIN],IC50,[2],1.86 µM
same,IC50,[4],1.68 µM
same,IC50,[5],1.41 µM
same,IC50,[6],1.32 µM
COc1ccc(-c2nc(C(=O)N[C@@H]3c4cc5c(cc4[C@@H](c4cc(OC)c(OC)c(OC)c4)[C@H]4C(=O)OC[C@@H]43)OCO5)cc3c2[nH]c2ccccc23)cc1,IC50,[1],65 µM
same,IC50,[2],16.8 µM
same,IC50,[3],21.9 µM
same,IC50,[4],29.4 µM
same,IC50,[5],35.6 µM
same,IC50,[6],34 µM
COc1cc([C@@H]2c3cc4c(cc3[C@@H](NC(=O)c3cc5c([nH]c6ccccc65)c(-c5ccc(F)c(F)c5)n3)[C@H]3COC(=O)[C@H]23)OCO4)cc(OC)c1OC,Kb,[7],1 ×10⁴ /M
same,IC50,[1],106 µM
same,inhibition,[8],Active
same,Activity,[9],Active
same,Activity,[10],10.9%
same,Activity,[11],Active
same,IC50,[2],1.14 µM
same,Activity,[12],18.41%
same,Activity,[13],Active
same,IC50,[3],3.72 µM
same,IC50,[4],2.24 µM
same,Activity,[14],Active
same,IC50,[5],3.53 µM
same,Activity,[15],39.65%
same,Activity,[16],28.08%
same,IC50,[6],2.9 µM
COc1ccc(-c2nc(C(=O)N[C@@H]3c4cc5c(cc4[C@@H](c4cc(OC)c(OC)c(OC)c4)[C@H]4C(=O)OC[C@@H]43)OCO5)cc3c2[nH]c2ccccc23)cc1OC,IC50,[1],89.8 µM
same,IC50,[2],9.16 µM
same,IC50,[3],13.4 µM
same,IC50,[4],12.7 µM
same,IC50,[5],14.3 µM
same,IC50,[6],15.5 µM
COc1cc([C@@H]2c3cc4c(cc3[C@@H](NC(=O)c3cc5c([nH]c6ccccc65)c(-c5ccc(F)cc5)n3)[C@H]3COC(=O)[C@H]23)OCO4)cc(OC)c1OC,IC50,[1],109 µM
same,IC50,[2],5.07 µM
same,IC50,[3],15.5 µM
same,IC50,[4],10.2 µM
same,IC50,[5],11.5 µM
same,IC50,[6],10.7 µM
COc1cc([C@@H]2c3cc4c(cc3[C@@H](NC(=O)c3cc5c([nH]c6ccccc65)c(-c5cccc(Oc6ccccc6)c5)n3)[C@H]3COC(=O)[C@H]23)OCO4)cc(OC)c1OC,IC50,[1],102 µM
same,IC50,[2],3.17 µM
same,IC50,[3],11.2 µM
same,IC50,[4],5.19 µM
same,IC50,[5],10.3 µM
same,IC50,[6],7.52 µM
COc1cc(-c2nc(C(=O)N[C@@H]3c4cc5c(cc4[C@@H](c4cc(OC)c(OC)c(OC)c4)[C@H]4C(=O)OC[C@@H]43)OCO5)cc3c2[nH]c2ccccc23)cc(OC)c1OC,IC50,[1],168 µM
same,IC50,[2],40.3 µM
same,IC50,[3],72.9 µM
same,IC50,[4],104 µM
same,IC50,[5],86.5 µM
same,IC50,[6],58.8 µM
COc1cc([C@@H]2c3cc4c(cc3[C@@H](NC(=O)c3cc5c([nH]c6ccccc65)c(-c5cccc(F)c5)n3)[C@H]3COC(=O)[C@H]23)OCO4)cc(OC)c1OC,IC50,[1],104 µM
same,IC50,[2],48.4 µM
same,IC50,[3],26.5 µM
same,IC50,[4],36.4 µM
same,IC50,[5],55.7 µM
same,IC50,[6],80.4 µM
COc1cc([C@@H]2c3cc4c(cc3[C@@H](NC(=O)c3cc5c([nH]c6ccccc65)c(-c5cccc6ccccc56)n3)[C@H]3COC(=O)[C@H]23)OCO4)cc(OC)c1OC,IC50,[1],77.3 µM
same,IC50,[2],22 µM
same,IC50,[3],33 µM
same,IC50,[4],56.9 µM
same,IC50,[5],23 µM
same,IC50,[6],27.9 µM
COc1cc([C@@H]2c3cc4c(cc3[C@@H](NC(=O)c3cc5c([nH]c6ccccc65)c(-c5ccccc5)n3)[C@H]3COC(=O)[C@H]23)OCO4)cc(OC)c1OC,IC50,[1],75 µM
same,IC50,[2],1.68 µM
same,IC50,[3],5.26 µM
same,IC50,[4],2 µM
same,IC50,[5],6.87 µM
same,IC50,[6],2.6 µM
COc1cc([C@@H]2c3cc4c(cc3[C@@H](NC(=O)c3cc5c([nH]c6ccccc65)c(-c5cccc(Cl)c5)n3)[C@H]3COC(=O)[C@H]23)OCO4)cc(OC)c1OC,IC50,[1],131 µM
same,IC50,[2],2.41 µM
same,IC50,[3],6.09 µM
same,IC50,[4],3.16 µM
same,IC50,[5],5.26 µM
same,IC50,[6],3.29 µM
COc1cc([C@@H]2c3cc4c(cc3[C@@H](NC(=O)c3cc5c([nH]c6ccccc65)c(-c5ccc6c(c5)OCO6)n3)[C@H]3COC(=O)[C@H]23)OCO4)cc(OC)c1OC,IC50,[1],70.6 µM
same,IC50,[2],14.5 µM
same,IC50,[3],15.3 µM
same,IC50,[4],21.8 µM
same,IC50,[5],30.6 µM
same,IC50,[6],34.3 µM
COc1ccc(OC)c(-c2nc(C(=O)N[C@@H]3c4cc5c(cc4[C@@H](c4cc(OC)c(OC)c(OC)c4)[C@H]4C(=O)OC[C@@H]43)OCO5)cc3c2[nH]c2ccccc23)c1,Kb,[7],1 ×10⁴ /M
same,IC50,[1],103 µM
same,inhibition,[8],Active
same,Activity,[9],Active
same,Activity,[10],10.79%
same,Activity,[11],Active
same,IC50,[2],1.07 µM
same,Activity,[12],18.69%
same,Activity,[13],Active
same,IC50,[3],2.92 µM
same,IC50,[4],1.87 µM
same,Activity,[14],Active
same,IC50,[5],2.68 µM
same,Activity,[15],41.44%
same,Activity,[16],29.16%
same,IC50,[6],2.64 µM
COc1cc([C@@H]2c3cc4c(cc3[C@@H](NC(=O)c3cc5c([nH]c6ccccc65)c(-c5ccc(C(F)(F)F)cc5)n3)[C@H]3COC(=O)[C@H]23)OCO4)cc(OC)c1OC,IC50,[1],63 µM
same,IC50,[2],24.8 µM
same,IC50,[3],32.1 µM
same,IC50,[4],34.1 µM
same,IC50,[5],46.5 µM
same,IC50,[6],75.9 µM
COc1cc([C@@H]2c3cc4c(cc3[C@@H](NC(=O)c3cc5c([nH]c6ccccc65)c(-c5ccc(C)cc5)n3)[C@H]3COC(=O)[C@H]23)OCO4)cc(OC)c1OC,IC50,[1],59.4 µM
same,IC50,[2],8.74 µM
same,IC50,[3],9.77 µM
same,IC50,[4],16.8 µM
same,IC50,[5],20 µM
same,IC50,[6],16.4 µM
COc1cc([C@@H]2c3cc4c(cc3[C@@H](NC(=O)c3cc5c([nH]c6ccccc65)c(-c5ccc(Cl)cc5)n3)[C@H]3COC(=O)[C@H]23)OCO4)cc(OC)c1OC,IC50,[1],58.9 µM
same,IC50,[2],2.65 µM
same,IC50,[3],6.61 µM
same,IC50,[4],3.98 µM
same,IC50,[5],5.77 µM
same,IC50,[6],3.87 µM
COc1ccccc1-c1nc(C(=O)N[C@@H]2c3cc4c(cc3[C@@H](c3cc(OC)c(OC)c(OC)c3)[C@H]3C(=O)OC[C@@H]32)OCO4)cc2c1[nH]c1ccccc12,IC50,[1],107 µM
same,IC50,[2],1.41 µM
same,IC50,[3],4.12 µM
same,IC50,[4],1.94 µM
same,IC50,[5],4.3 µM
same,IC50,[6],2.69 µM
